Results: ChEMBL document CHEMBL1155942, “Synthesis and evaluation in vitro and in vivo of a 11C-labeled cyclooxygenase-2 (COX-2) inhibitor” (Bioorg Med Chem, 2008)

What was measured:
Blood [1] = experiment: Biodistribution in Wistar rat blood at ~20 MBq, iv after 5 mins; format: ADME, organism-based; details: in vivo
How it was run: (§1)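 Male Wistar rats, housed under standard conditions. Each received about 20 MBq of radiotracer iv in 0.5 mL saline with 10% ethanol. Animals were killed at 5 or 60 min post injection, and organs were excised and weighed. Activity was gamma-counted, decay-corrected and calibrated against injected-tracer aliquots, then expressed as %ID/g. Mean ± SD, four animals per time point.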

Blood [2] = experiment: Biodistribution in Wistar rat blood at ~20 MBq, iv after 60 mins; format: ADME, organism-based; details: in vivo, 1 h; how it was run: as §1
Brain [3] = experiment: Biodistribution in Wistar rat brain at ~20 MBq, iv after 5 mins; format: ADME, organism-based; details: in vivo; how it was run: as §1
Brain [4] = experiment: Biodistribution in Wistar rat brain at ~20 MBq, iv after 60 mins; format: ADME, organism-based; details: in vivo, 1 h; how it was run: as §1
Heart [5] = experiment: Biodistribution in Wistar rat heart at ~20 MBq, iv after 5 mins; format: ADME, organism-based; details: in vivo; how it was run: as §1
Heart [6] = experiment: Biodistribution in Wistar rat heart at ~20 MBq, iv after 60 mins; format: ADME, organism-based; details: in vivo, 1 h; how it was run: as §1
Lung [7] = experiment: Biodistribution in Wistar rat lung at ~20 MBq, iv after 5 mins; format: ADME, organism-based; details: in vivo; how it was run: as §1
Lung [8] = experiment: Biodistribution in Wistar rat lung at ~20 MBq, iv after 60 mins; format: ADME, organism-based; details: in vivo, 1 h; how it was run: as §1
Liver [9] = experiment: Biodistribution in Wistar rat liver at ~20 MBq, iv after 5 mins; format: ADME, organism-based; details: in vivo; how it was run: as §1
Liver [10] = experiment: Biodistribution in Wistar rat liver at ~20 MBq, iv after 60 mins; format: ADME, organism-based; details: in vivo, 1 h; how it was run: as §1
Spleen [11] = experiment: Biodistribution in Wistar rat spleen at ~20 MBq, iv after 5 mins; format: ADME, organism-based; details: in vivo; how it was run: as §1
Spleen [12] = experiment: Biodistribution in Wistar rat spleen at ~20 MBq, iv after 60 mins; format: ADME, organism-based; details: in vivo, 1 h; how it was run: as §1
Pancreas [13] = experiment: Biodistribution in Wistar rat pancreas at ~20 MBq, iv after 5 mins; format: ADME, organism-based; details: in vivo; how it was run: as §1
Pancreas [14] = experiment: Biodistribution in Wistar rat pancreas at ~20 MBq, iv after 60 mins; format: ADME, organism-based; details: in vivo, 1 h; how it was run: as §1
Adrenal [15] = experiment: Biodistribution in Wistar rat adrenal at ~20 MBq, iv after 5 mins; format: ADME, organism-based, Adrenal tissue; details: in vivo; how it was run: as §1
Adrenal [16] = experiment: Biodistribution in Wistar rat adrenal at ~20 MBq, iv after 60 mins; format: ADME, organism-based, Adrenal tissue; details: in vivo, 1 h; how it was run: as §1
Kidney [17] = experiment: Biodistribution in Wistar rat kidney at ~20 MBq, iv after 5 mins; format: ADME, organism-based; details: in vivo; how it was run: as §1
Kidney [18] = experiment: Biodistribution in Wistar rat kidney at ~20 MBq, iv after 60 mins; format: ADME, organism-based; details: in vivo, 1 h; how it was run: as §1
Thymus [19] = experiment: Biodistribution in Wistar rat thymus at ~20 MBq, iv after 5 mins; format: ADME, organism-based; details: in vivo; how it was run: as §1
Thymus [20] = experiment: Biodistribution in Wistar rat thymus at ~20 MBq, iv after 60 mins; format: ADME, organism-based; details: in vivo, 1 h; how it was run: as §1
Muscle tissue [21] = experiment: Biodistribution in Wistar rat muscle at ~20 MBq, iv after 5 mins; format: ADME, organism-based; details: in vivo; how it was run: as §1
Muscle tissue [22] = experiment: Biodistribution in Wistar rat muscle at ~20 MBq, iv after 60 mins; format: ADME, organism-based; details: in vivo, 1 h; how it was run: as §1
Harderian gland [23] = experiment: Biodistribution in Wistar rat harderian gland at ~20 MBq, iv after 5 mins; format: ADME, organism-based; details: in vivo; how it was run: as §1
Harderian gland [24] = experiment: Biodistribution in Wistar rat harderian gland at ~20 MBq, iv after 60 mins; format: ADME, organism-based; details: in vivo, 1 h; how it was run: as §1
[25] = Biodistribution in Wistar rat brown adipose tissue at ~20 MBq, iv after 5 mins; format: ADME, organism-based; details: in vivo; how it was run: as §1
[26] = Biodistribution in Wistar rat brown adipose tissue at ~20 MBq, iv after 60 mins; format: ADME, organism-based; details: in vivo, 1 h; how it was run: as §1
[27] = Biodistribution in Wistar rat white adipose tissue at ~20 MBq, iv after 5 mins; format: ADME, organism-based; details: in vivo; how it was run: as §1
[28] = Biodistribution in Wistar rat white adipose tissue at ~20 MBq, iv after 60 mins; format: ADME, organism-based; details: in vivo, 1 h; how it was run: as §1
Femur [29] = experiment: Biodistribution in Wistar rat femur at ~20 MBq, iv after 5 mins; format: ADME, organism-based; details: in vivo; how it was run: as §1
Femur [30] = experiment: Biodistribution in Wistar rat femur at ~20 MBq, iv after 60 mins; format: ADME, organism-based; details: in vivo, 1 h; how it was run: as §1
Testes [31] = experiment: Biodistribution in Wistar rat testes at ~20 MBq, iv after 5 mins; format: ADME, organism-based, Testis; details: in vivo; how it was run: as §1
Testes [32] = experiment: Biodistribution in Wistar rat testes at ~20 MBq, iv after 60 mins; format: ADME, organism-based, Testis; details: in vivo, 1 h; how it was run: as §1
[33] = Metabolic stability in Wistar rat plasma at 30 MBq, iv after 1 min; format: ADME, organism-based; details: read-out: Stability
How it was run: (§2)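 After iv radiotracer, arterial blood was drawn through a femoral artery catheter. Plasma was separated by centrifugation (3 min, 11,000g). Proteins were precipitated with ice-cold methanol (1.5 parts per part plasma) and centrifuged again. Supernatants were analysed by HPLC for the fraction of intact radiotracer over time.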

[34] = Metabolic stability in Wistar rat plasma at 30 MBq, iv after 5 mins; format: ADME, organism-based; details: read-out: Stability; how it was run: as §2
[35] = Metabolic stability in Wistar rat plasma at 30 MBq, iv after 10 mins; format: ADME, organism-based; details: read-out: Stability; how it was run: as §2
[36] = Metabolic stability in Wistar rat plasma at 30 MBq, iv after 20 mins; format: ADME, organism-based; details: read-out: Stability; how it was run: as §2
[37] = Metabolic stability in Wistar rat plasma at 30 MBq, iv after 30 mins; format: ADME, organism-based; details: read-out: Stability; how it was run: as §2
[38] = Metabolic stability in Wistar rat plasma at 30 MBq, iv after 60 mins; format: ADME, organism-based; details: read-out: Stability; how it was run: as §2
[39] = Metabolic stability in human HT29 cells bearing mouse plasma at 20 MBq, iv after 1 min; format: ADME, organism-based, HT-29; details: read-out: Stability; how it was run: as §2
[40] = Metabolic stability in human HT29 cells bearing mouse plasma at 20 MBq, iv after 5 mins; format: ADME, organism-based, HT-29; details: read-out: Stability; how it was run: as §2
[41] = Metabolic stability in human HT29 cells bearing mouse plasma at 20 MBq, iv after 10 mins; format: ADME, organism-based, HT-29; details: read-out: Stability; how it was run: as §2
[42] = Metabolic stability in human HT29 cells bearing mouse plasma at 20 MBq, iv after 20 mins; format: ADME, organism-based, HT-29; details: read-out: Stability; how it was run: as §2
[43] = Metabolic stability in human HT29 cells bearing mouse plasma at 20 MBq, iv after 30 mins; format: ADME, organism-based, HT-29; details: read-out: Stability; how it was run: as §2
[44] = Metabolic stability in human HT29 cells bearing mouse plasma at 20 MBq, iv after 60 mins; format: ADME, organism-based, HT-29; details: read-out: Stability; how it was run: as §2

Molecule CS(=O)(=O)c1ccc(C2=C(c3ccc(O[11CH3])cc3)CCC2)cc1 has a Drug uptake (Blood [1]) of 0.23 % ID/g, a Drug uptake (Blood [2]) of 0.18 % ID/g and a Drug uptake (Brain [3]) of 0.59 % ID/g. The Drug uptake (Brain [4]) was 0.11 % ID/g, the Drug uptake (Heart [5]) was 0.5 % ID/g and the Drug uptake (Heart [6]) was 0.16 % ID/g. It also gave a Drug uptake (Lung [7]) of 0.59 % ID/g, a Drug uptake (Lung [8]) of 0.19 % ID/g and a Drug uptake (Liver [9]) of 1.35 % ID/g. For the same molecule, the Drug uptake (Liver [10]) was 0.76 % ID/g, the Drug uptake (Spleen [11]) was 0.32 % ID/g and the Drug uptake (Spleen [12]) was 0.21 % ID/g. For the same molecule, the Drug uptake (Pancreas [13]) was 0.78 % ID/g, the Drug uptake (Pancreas [14]) was 0.52 % ID/g and the Drug uptake (Adrenal [15]) was 1.33 % ID/g. The Drug uptake (Adrenal [16]) was 0.57 % ID/g, the Drug uptake (Kidney [17]) was 0.62 % ID/g and the Drug uptake (Kidney [18]) was 0.26 % ID/g. It also gave a Drug uptake (Thymus [19]) of 0.64 % ID/g, a Drug uptake (Thymus [20]) of 0.2 % ID/g and a Drug uptake (Muscle tissue [21]) of 0.32 % ID/g. The Drug uptake (Muscle tissue [22]) was 0.11 % ID/g, the Drug uptake (Harderian gland [23]) was 1.06 % ID/g and the Drug uptake (Harderian gland [24]) was 0.42 % ID/g. For the same molecule, the Drug uptake [25] was 1.89 % ID/g, the Drug uptake [26] was 0.67 % ID/g and the Drug uptake [27] was 0.53 % ID/g. It also gave a Drug uptake [28] of 0.52 % ID/g, a Drug uptake (Femur [29]) of 0.34 % ID/g and a Drug uptake (Femur [30]) of 0.19 % ID/g. It also gave a Drug uptake (Testes [31]) of 0.2 % ID/g, a Drug uptake (Testes [32]) of 0.09 % ID/g and a remaining at 1 min [33] of 97%. For the same molecule, the remaining at 5 min [34] was 57%, the remaining at 10 min [35] was 35% and the remaining at 20 min [36] was 26%. It also gave a remaining at 0.5 h [37] of 22%, a remaining at 1 h [38] of 18% and a remaining at 1 min [39] of 95%. The remaining at 5 min [40] was 40%, the remaining at 10 min [41] was 17% and the remaining at 20 min [42] was 8%. The remaining at 0.5 h [43] was 5% and the remaining at 1 h [44] was 2%.
